Calls of active or inactive are those of the source.
Assays:
Trypanosoma cruzi [1] = experiment: Antitrypanosomal activity against epimastigote form of Trypanosoma cruzi assessed as inhibition of parasite growth; assay type: functional, organism-based
Method in brief: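 Exponential-phase epimastigotes at 2 × 10^6 parasites/mL were exposed to 1, 10, 25, 50 and 100 μM compound in medium containing 0.01% DMSO. Parasites were counted by hemocytometer at 24, 48 and 72 h.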

Vero = experiment: Cytotoxicity against african green monkey Vero cells assessed as cell viability after 72 hrs by FACS analysis; assay type: cell-based; settings: Chlorocebus sabaeus
[2] = Selectivity index, ratio of IC50 for african green monkey Vero cells to IC50 for epimastigote form of Trypanosoma cruzi; assay type: toxicity, cell-based; settings: Vero cells (versus epimastigote form of Trypanosoma cruzi), read-out: Ratio IC50
Trypanosoma cruzi [3] = experiment: Antitrypanosomal activity against metacyclic forms of Trypanosoma cruzi infected in vero cells assessed as inhibition of infection at IC25 concentration after 12 hrs; assay type: functional
Method in brief: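 Vero cells were seeded at 1 × 10^5 per well on coverslips, grown 2 days, and infected with metacyclic forms at 10:1, with compounds at IC25 present for 12 h at 37 °C. After washing, cultures were grown 10 days. Methanol-fixed, Giemsa-stained cells (>100 per sample) were scored for percent infected and amastigotes per cell. Results are means of four determinations.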

Trypanosoma cruzi [4] = experiment: Antitrypanosomal activity against metacyclic forms of Trypanosoma cruzi infected in vero cells assessed as decrease in trypomastigotes at IC25 concentration after 12 hrs; assay type: functional; set-up: scale not given: the % may be the effect or the level left
Method in brief: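 Vero cells were seeded at 1 × 10^5 per well on coverslips, grown 2 days, then infected with metacyclic forms at 10:1. Compounds at IC25 were added at infection for 12 h at 37 °C, 5% CO2, then washed out. Cultures were kept 10 days with medium renewed every 48 h. Trypomastigotes released into the medium were counted.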

Trypanosoma cruzi [5] = experiment: Antitrypanosomal activity against blood trypomastigote forms of Trypanosoma cruzi infected in BALB/c mouse assessed as mouse survival rate at 1 mg/kg, ip administered 7 days postinfection once daily for 5 days; assay type: functional
Method in brief: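 T. cruzi Maracay strain; groups of five female BALB/c mice (6–8 weeks, 25–30 g) infected ip with 1 × 10³ bloodstream forms. Starting day 7 post-infection, ip dosing at 1 mg/kg/day in saline for five consecutive days; infected controls received vehicle. Mortality recorded over the study alongside parasitemia, which was counted every two days from tail blood in a Neubauer chamber.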

Trypanosoma cruzi [6] = experiment: Antitrypanosomal activity against blood trypomastigote forms of Trypanosoma cruzi infected in BALB/c mouse assessed as decrease in parasitemia at 5 mg/kg, ip administered 7 days post infection once daily for 5 days measured on day 22 post infection by […] relative to control; assay type: functional, organism-based; set-up: dose 5 mg/kg
Method in brief: (§1)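 Female BALB/c mice (6–8 weeks, five per group) were infected ip with 1 × 10^3 bloodstream forms and treated ip in saline on days 7–12 post-infection; controls received vehicle. Every two days, 5 μL tail blood was diluted 1:15 in citrate/lysis buffer (pH 7.2) and parasites counted in a Neubauer chamber. Decrease is relative to the untreated infected group.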

Trypanosoma cruzi [7] = experiment: Antitrypanosomal activity against blood trypomastigote forms of Trypanosoma cruzi infected in BALB/c mouse assessed as decrease in parasitemia at 5 mg/kg, ip administered 7 days post infection once daily for 5 days measured after 40 days post infection by […] relative to control; assay type: functional; set-up: scale not given: the % may be the effect or the level left; settings: route intraperitoneal; method in brief: as §1
Trypanosoma cruzi [8] = experiment: Antitrypanosomal activity against blood trypomastigote forms of Trypanosoma cruzi infected in BALB/c mouse assessed as decrease in anti-parasite antibodies level at 5 mg/kg, ip administered 7 days post infection once daily for 5 days measured after […] by ELISA relative to control; assay type: functional, organism-based; set-up: dose 5 mg/kg
Method in brief: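 Female BALB/c mice (6–8 weeks) were infected ip; groups of four received ip treatment days 7–12 post-infection. Sera taken on days 40 and 90 were diluted 1:100 and run in ELISA against excreted Fe-SOD antigen from epimastigotes, read at 490 nm. Cutoff was the mean of negative controls plus 3 SD. The change was taken as absorbance on day 90 minus day 40.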

Trypanosoma cruzi [9] = experiment: Antitrypanosomal activity against Trypanosoma cruzi epimastigotes assessed as increase in vacuolization at IC25 concentration after 72 hrs by transmission electron microscopy; assay type: functional, organism-based
Method in brief: (§2)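 Epimastigotes at 5 × 10^6 cells/mL were exposed to test compounds at their IC25 for 72 h. Morphology was assessed by transmission electron microscopy against untreated parasites.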

Trypanosoma cruzi [10] = experiment: Antitrypanosomal activity against Trypanosoma cruzi epimastigotes assessed as shrinkage of the protozoa at IC25 concentration after 72 hrs by transmission electron microscopy; assay type: functional, organism-based; method in brief: as §2
Trypanosoma cruzi [11] = experiment: Antitrypanosomal activity against Trypanosoma cruzi epimastigotes assessed as cytoplasmic membrane burst at IC25 concentration after 72 hrs by transmission electron microscopy; assay type: functional, organism-based; method in brief: as §2
Trypanosoma cruzi [12] = experiment: Antitrypanosomal activity against Trypanosoma cruzi epimastigotes assessed as undulating cytoplasm membrane at IC25 concentration after 72 hrs by transmission electron microscopy; assay type: functional, organism-based; method in brief: as §2
Mus musculus = experiment: Toxicity in BALB/c mouse assessed as mortality at 5 mg/kg, ip; assay type: organism-based; set-up: dose 5 mg/kg, route intraperitoneal; settings: in vivo
Trypanosoma cruzi [13] = experiment: Antitrypanosomal activity against Trypanosoma cruzi epimastigotes assessed as star-shaped and wavy cytoplasm membrane at IC25 concentration after 72 hrs by transmission electron microscopy; assay type: functional, organism-based; method in brief: as §2
Trypanosoma cruzi [14] = experiment: Antitrypanosomal activity against Trypanosoma cruzi epimastigotes assessed as dilated mitochondria at IC25 concentration after 72 hrs by transmission electron microscopy; assay type: functional, organism-based; method in brief: as §2

Q: Which IC50 (Trypanosoma cruzi [1]) does the source give for `O=c1c(O[C@@H]2O[C@H](CO)[C@@H](O)[C@H](O)[C@H]2O)c(-c2ccc(O)cc2)oc2cc(O)cc(O)c12` [ASTRAGALIN] here?
A: 15.7 µM

Q: What about the IC50 (Vero) of the same compound?
A: 174 µM

Q: What about the selectivity ratio [2] of the same compound?
A: 11.1

Q: What about the “inhibition (INH)” value (Trypanosoma cruzi [3]) of the same compound?
A: 64%

Q: What about the Activity (Trypanosoma cruzi [4]) of the same compound?
A: 65%

Q: What about the Activity (Trypanosoma cruzi [5]) of the same compound?
A: Active

Q: And the Activity (Trypanosoma cruzi [6])?
A: Active

Q: And the Activity (Trypanosoma cruzi [7])?
A: 23%

Q: What about the Activity (Trypanosoma cruzi [8]) of the same compound?
A: Active

Q: And the Activity (Trypanosoma cruzi [9])?
A: Active

Q: And the Activity (Trypanosoma cruzi [10])?
A: Active

Q: And the Activity (Trypanosoma cruzi [11])?
A: Active

Q: What about the Activity (Trypanosoma cruzi [12]) of the same compound?
A: Active

Q: What about the Activity (Mus musculus) of the same compound?
A: Non-toxic

Q: Which IC50 (Trypanosoma cruzi [1]) does the source give for `CC(=O)O[C@H]1[C@H](Oc2c(-c3ccc(O)cc3)oc3cc(O[C@@H]4O[C@H](CO)[C@@H](O)[C@H](O)[C@H]4O)cc(O)c3c2=O)O[C@H](CO)[C@@H](O)[C@@H]1O` here?
A: 21.7 µM

Q: And the IC50 (Vero)?
A: > 1000 µM

Q: What about the selectivity ratio [2] of the same compound?
A: > 46.1

Q: What about the “inhibition (INH)” value (Trypanosoma cruzi [3]) of the same compound?
A: 85%

Q: What about the Activity (Trypanosoma cruzi [4]) of the same compound?
A: 77%

Q: And the Activity (Trypanosoma cruzi [5])?
A: Active

Q: What about the Activity (Trypanosoma cruzi [6]) of the same compound?
A: Active

Q: What about the Activity (Trypanosoma cruzi [7]) of the same compound?
A: 23%

Q: And the Activity (Trypanosoma cruzi [8])?
A: Active

Q: And the Activity (Trypanosoma cruzi [9])?
A: Active

Q: What about the Activity (Trypanosoma cruzi [10]) of the same compound?
A: Active

Q: What about the Activity (Mus musculus) of the same compound?
A: Non-toxic

Q: Which results are given for `O=C(Cn1ccnc1[N+](=O)[O-])NCc1ccccc1` [BENZNIDAZOLE]?
A: inhibition (INH) (Trypanosoma cruzi [3]): 39%; Activity (Trypanosoma cruzi [4]): 37%; survival at 1 mg/kg (Trypanosoma cruzi [5]; route intraperitoneal): 80%

Q: What does the source list for `CC(=O)OC[C@H]1O[C@@H](Oc2cc(OC(C)=O)c3c(=O)c(O[C@@H]4O[C@H](COC(C)=O)[C@@H](OC(C)=O)[C@H](OC(C)=O)[C@H]4OC(C)=O)c(-c4ccc(OC(C)=O)cc4)oc3c2)[C@H](OC(C)=O)[C@@H](OC(C)=O)[C@@H]1OC(C)=O` [PAEONOSIDE DECAACETATE]?
A: IC50 (Trypanosoma cruzi [1]): 17.2 µM; IC50 (Vero): > 1000 µM; selectivity ratio [2]: > 58.1; inhibition (INH) (Trypanosoma cruzi [3]): 82%; Activity (Trypanosoma cruzi [4]): 85%; Activity (Trypanosoma cruzi [5]): Active; Activity (Trypanosoma cruzi [6]): Active; Activity (Trypanosoma cruzi [7]): 23%; Activity (Trypanosoma cruzi [8]): Active; Activity (Trypanosoma cruzi [9]): Active; Activity (Trypanosoma cruzi [10]): Active; Activity (Trypanosoma cruzi [11]): Active; Activity (Trypanosoma cruzi [12]): Active; Activity (Trypanosoma cruzi [13]): Active; Activity (Mus musculus): Non-toxic

Q: Which IC50 (Trypanosoma cruzi [1]) does the source give for `C[C@H]1O[C@H](Oc2cc(O)c3c(=O)c(O[C@@H]4O[C@H](CO)[C@@H](O)[C@H](O)[C@H]4O)c(-c4ccc(O)c(O)c4)oc3c2)[C@@H](O)[C@@H](O)[C@@H]1O` [PETIOLAROSIDE] here?
A: 30.3 µM

Q: And the IC50 (Vero)?
A: > 1000 µM

Q: And the selectivity ratio [2]?
A: > 33

Q: And the “inhibition (INH)” value (Trypanosoma cruzi [3])?
A: 68%

Q: And the Activity (Trypanosoma cruzi [4])?
A: 72%

Q: And the Activity (Trypanosoma cruzi [5])?
A: Active

Q: What about the Activity (Trypanosoma cruzi [6]) of the same compound?
A: Active

Q: What about the Activity (Trypanosoma cruzi [7]) of the same compound?
A: 23%

Q: And the Activity (Trypanosoma cruzi [8])?
A: Active

Q: And the Activity (Trypanosoma cruzi [9])?
A: Active

Q: What about the Activity (Trypanosoma cruzi [10]) of the same compound?
A: Active

Q: What about the Activity (Mus musculus) of the same compound?
A: Non-toxic

Q: With `CC(=O)O[C@H]1[C@H](Oc2c(-c3ccc(O)c(O)c3)oc3cc(O[C@H]4O[C@H](C)[C@@H](O)[C@H](O)[C@@H]4O)cc(O)c3c2=O)O[C@H](CO)[C@@H](O)[C@@H]1O` as the compound, how does the IC50 (Trypanosoma cruzi [1]) read?
A: 27.3 µM

Q: And the IC50 (Vero)?
A: > 1000 µM

Q: What about the selectivity ratio [2] of the same compound?
A: > 36.6

Q: What about the “inhibition (INH)” value (Trypanosoma cruzi [3]) of the same compound?
A: 65%

Q: What about the Activity (Trypanosoma cruzi [4]) of the same compound?
A: 58%

Q: What about the Activity (Trypanosoma cruzi [5]) of the same compound?
A: Active

Q: And the Activity (Trypanosoma cruzi [6])?
A: Active

Q: And the Activity (Trypanosoma cruzi [7])?
A: 23%

Q: And the Activity (Trypanosoma cruzi [8])?
A: Active

Q: And the Activity (Trypanosoma cruzi [9])?
A: Active

Q: And the Activity (Trypanosoma cruzi [10])?
A: Active

Q: And the Activity (Mus musculus)?
A: Non-toxic

Q: Which IC50 (Trypanosoma cruzi [1]) does the source give for `CC(=O)OC[C@H]1O[C@@H](Oc2c(-c3ccc(OC(C)=O)cc3)oc3cc(OC(C)=O)cc(OC(C)=O)c3c2=O)[C@H](OC(C)=O)[C@@H](OC(C)=O)[C@@H]1OC(C)=O` [ASTRAGALIN HEPTAACETATE] here?
A: 0.8 µM

Q: And the IC50 (Vero)?
A: 164 µM

Q: What about the selectivity ratio [2] of the same compound?
A: 205

Q: What about the “inhibition (INH)” value (Trypanosoma cruzi [3]) of the same compound?
A: 91%

Q: What about the Activity (Trypanosoma cruzi [4]) of the same compound?
A: 95%

Q: And the Activity (Trypanosoma cruzi [5])?
A: Active

Q: And the Activity (Trypanosoma cruzi [6])?
A: Active

Q: What about the Activity (Trypanosoma cruzi [7]) of the same compound?
A: 23%

Q: And the Activity (Trypanosoma cruzi [8])?
A: Active

Q: And the Activity (Trypanosoma cruzi [9])?
A: Active

Q: What about the Activity (Trypanosoma cruzi [10]) of the same compound?
A: Active

Q: And the Activity (Mus musculus)?
A: Non-toxic

Q: With `CC(=O)O[C@H]1[C@H](Oc2c(-c3ccc(O)cc3)oc3cc(O)cc(O)c3c2=O)O[C@H](CO)[C@@H](O)[C@@H]1O` as the compound, how does the IC50 (Trypanosoma cruzi [1]) read?
A: 6.5 µM

Q: What about the IC50 (Vero) of the same compound?
A: 294 µM

Q: And the selectivity ratio [2]?
A: 45.2

Q: And the “inhibition (INH)” value (Trypanosoma cruzi [3])?
A: 88%

Q: What about the Activity (Trypanosoma cruzi [4]) of the same compound?
A: 78%

Q: And the Activity (Trypanosoma cruzi [5])?
A: Active

Q: And the Activity (Trypanosoma cruzi [6])?
A: Active

Q: What about the Activity (Trypanosoma cruzi [7]) of the same compound?
A: 23%

Q: And the Activity (Trypanosoma cruzi [8])?
A: Active

Q: What about the Activity (Trypanosoma cruzi [9]) of the same compound?
A: Active

Q: What about the Activity (Trypanosoma cruzi [10]) of the same compound?
A: Active

Q: What about the Activity (Trypanosoma cruzi [11]) of the same compound?
A: Active

Q: What about the Activity (Trypanosoma cruzi [12]) of the same compound?
A: Active

Q: And the Activity (Trypanosoma cruzi [14])?
A: Active

Q: What about the Activity (Mus musculus) of the same compound?
A: Non-toxic
